In ChEMBL document CHEMBL3593186, “Synthesis, β-hematin inhibition studies and antimalarial evaluation of dehydroxy isotebuquine derivatives against Plasmodium berghei” (Bioorg Med Chem, 2015):

What was measured:
[1] = Inhibition of haemozoin formation using hemin chloride assessed as beta-hematin formation at 5 to 100 uM after 48 hrs; format: physicochemical
How it was run: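 Hemin chloride (4 mM in DMSO) was mixed with compound in DMSO at 100–5 µM, in triplicate. Water or DMSO served as controls. β-Hematin formation was started with 0.2 M acetate buffer, pH 4.4, and run for 48 h at 37 °C. The pellet was washed with DMSO, dissolved in 0.2 N NaOH, diluted 1:2 in 0.1 N NaOH and read at 405 nm, giving % inhibition of haemozoin formation.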

Plasmodium berghei [2] = experiment: Antimalarial activity against chloroquine susceptible Plasmodium berghei ANKA infected in Balb-C mouse assessed as host survival days at 20 mg/kg, ip qd for 4 days (reference value: 6.80 +/- 0.70 days); format: functional
Plasmodium berghei [3] = experiment: Antimalarial activity against chloroquine susceptible Plasmodium berghei ANKA infected in Balb-C mouse assessed as reduction of parasitemia at 20 mg/kg, ip qd for 4 days by Giemsa staining (reference value: 65.20 +/- 2.58%); format: functional; set-up: scale not given: the % may be the effect or the level left
Plasmodium berghei [4] = experiment: Antimalarial activity against chloroquine susceptible Plasmodium berghei ANKA infected in Balb-C mouse assessed as host survival days at 25 mg/kg, ip qd for 4 days (reference value: 6.80 +/- 0.70 days); format: functional
Plasmodium berghei [5] = experiment: Antimalarial activity against chloroquine susceptible Plasmodium berghei ANKA infected in Balb-C mouse assessed as reduction of parasitemia at 25 mg/kg, ip qd for 4 days by Giemsa staining (reference value: 65.20 +/- 2.58%); format: functional
Mus musculus = experiment: Toxicity in chloroquine susceptible Plasmodium berghei ANKA infected Balb-C mouse at 20 mg/kg, ip qd for 4 days; format: organism-based; settings: in vivo, 96 h

Row | SMILES | inhibition (INH) [1] | Survival (Plasmodium berghei [2]) | Activity (Plasmodium berghei [3]) | Survival (Plasmodium berghei [4]) | Parasitemia (Plasmodium berghei [5]) | Activity (Mus musculus)
1 | Cl.Clc1ccc2c(Nc3ccc(CN4CCOCC4)c(-c4ccccc4)c3)ccnc2c1 | 98.04% | 23.2 days | 6.5% | – | – | –
2 | CCN(CC)Cc1ccc(Nc2ccnc3cc(Cl)ccc23)cc1-c1ccccc1.Cl | 98.45% | 25.2 days | 3.2% | – | – | –
3 | CCN(CC)CCCC(C)Nc1ccnc2cc(Cl)ccc12 (stereo unspecified) [CHLOROQUINE] | 98.57% | – | – | 29.4 days | 0.6% | –
4 | Cl.Clc1ccc2c(Nc3ccc(CN4CCCCC4)c(-c4ccccc4)c3)ccnc2c1 | 97.08% | 28.4 days | 1.8% | – | – | Non-toxic
5 | Cl.Clc1ccc2c(Nc3ccc(CN4CCCC4)c(-c4ccccc4)c3)ccnc2c1 | 98.49% | 28.6 days | 2.1% | – | – | Non-toxic
6 | Cl.Clc1ccc(-c2cc(Nc3ccnc4cc(Cl)ccc34)ccc2CN2CCOCC2)cc1 | 2.03% | – | – | – | – | –
7 | Cl.Clc1ccc(-c2cc(Nc3ccnc4cc(Cl)ccc34)ccc2CN2CCCCC2)cc1 | 97.21% | 26 days | 7.3% | – | – | –
8 | Cl.Clc1ccc(-c2cc(Nc3ccnc4cc(Cl)ccc34)ccc2CN2CCCC2)cc1 | 97.25% | 27.3 days | 2% | – | – | Non-toxic
9 | CN1CCN(Cc2ccc(Nc3ccnc4cc(Cl)ccc34)cc2-c2ccc(Cl)cc2)CC1.Cl | 1.61% | – | – | – | – | –
